Where two headings read alike, the source gives them in different places.
Legend:
recurrent CNS tumors [1] = conditions: children, 3-days-on/4-days-off schedule; cited from earlier work
[2] = children, 3-days-on/4-days-off schedule; cited from earlier work
[3] = cited from earlier work; for t1/2: adults
recurrent CNS tumors [4] = experiment: Tumor response in phase I trial of weekly MK-0752; type: in vivo, human
Method in brief: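 The oral test compound was given once weekly at 1,000 or 1,400 mg/m2 in 28-day courses, using a rolling-6 design. Disease was assessed at baseline, after course 2 and after every other course thereafter. Patients got up to 6 courses unless disease progressed, and those with stable disease after 6 courses could receive up to 13 more.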

[5] = tested on: refractory adult solid tumors; conditions: cited from earlier work
[6] = tested on: NOTCH1 cleavage (NICD1) in PBMCs; experiment: NICD1 expression in PBMCs by Western blot; type: in vivo, human; conditions: for patients with NICD1 expression decreased from baseline: PBMCs
amyloid peptide levels = conditions: animal models; cited from earlier work
[7] = Plasma pharmacokinetics of weekly MK-0752, dose 1 course 1; type: in vivo; conditions: human, oral, both dose levels
Method in brief: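 Children with recurrent CNS tumours took oral test compound capsules once weekly at 1,000 or 1,400 mg/m2, in 28-day courses. Heparinised blood was drawn before dose 1 of course 1 and at 1, 2, 3, 6, 8 (±2), 24 (±4) and 48 h after it. Plasma drug was measured by validated LC-MS/MS and analysed non-compartmentally. β came from the last two measurable points, and t1/2 = ln(2)/β.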

NOTCH pathway genes = conditions: healthy adults, once weekly dosing; cited from earlier work
[8] = tested on: children with recurrent central nervous system (CNS) malignancies; conditions: in vivo
NOTCH = conditions: adults, weekly administration; cited from earlier work
advanced breast cancer = conditions: with docetaxel, MK-0752 days 1-3, of 30 evaluable patients; cited from earlier work
[9] = tested on: children with recurrent CNS tumors; conditions: 3-days-on/4-days-off schedule; cited from earlier work
[10] = tested on: platinum-resistant ovarian carcinoma xenograft model; conditions: cited from earlier work
glioblastoma cell lines = conditions: combination with Akt inhibitor MK-2206, compared to monotherapy; cited from earlier work

For O=C(O)CC[C@H]1CC[C@@](c2cc(F)ccc2F)(S(=O)(=O)c2ccc(Cl)cc2)CC1 [MK-0752], the “evaluable patients with prolonged SD (3 and 4 cycles)” value (recurrent CNS tumors [1]) is given as 2 of 17, the t1/2 [2] is given as 11.4 h and the Cmax ([3]; adults receiving 1,800 mg (~1,040 mg/m^2) weekly) is given as 84.2 µg/mL. The t1/2 ([3]; weekly 1,800 mg (~1,040 mg/m^2)) was 13.8 h, the t1/2 ([3]; weekly 2,400 mg (~1,400 mg/m^2)) was 16.2 h and the “patients with prolonged SD (6 and 10 cycles)” value (recurrent CNS tumors [4]; all evaluable patients, weekly schedule) was 2 of 9. For the same compound, the objective responses (recurrent CNS tumors [4]; weekly 1,000 and 1,400 mg/m^2) was “No objective responses”, the “duration of CR” value ([5]; one adult patient with anaplastic astrocytoma, 1,800 mg once weekly) was greater than 1 year and the “duration of SD” value ([5]; one adult patient with glioblastoma multiforme, 4,200 mg once weekly) was greater than 1 year. The “change in NICD expression in PBMCs” value ([6]; 24 hours after the higher dose (1,400 mg)) was “dose-dependent decrease”, the “patients with NICD1 expression decreased from baseline” value ([6]; 24 hours post MK-0752, 1,000 and 1,400 mg/m^2) was 6 of 7 and the “patients with NICD1 expression decreased from baseline” value ([6]; 24 hours post MK-0752, treated at 1,400 mg/m^2 (n=3)) was “all three”. For the same compound, the blood-brain barrier penetration (amyloid peptide levels) was “penetrate the blood-brain barrier”, the “reduction of amyloid peptide levels” value (amyloid peptide levels) was 50% and the half-life ([7]; median t1/2, all 10 patients) was 21.7 h. For the same compound, the half-life ([7]; t1/2 (range), all 10 patients) was 9.8 to 42.2 h, the “duration of decreased expression of NOTCH pathway genes” value (NOTCH pathway genes) was “at least 96 hours” and the ALT increase ([8]; human) was 2. For the same compound, the AST increase ([8]; human) was 2, the Allergic rhinitis ([8]; human) was 1 and the Anorexia ([8]; human) was 1. It also gave a Diarrhea ([8]; human) of 4, a Dizziness ([8]; human) of 1 and a Dry skin ([8]; human) of 1. The Fatigue ([8]; human) was 1, the Hyperglycemia ([8]; human) was 1 and the Hypermagnesemia ([8]; human) was 1. For the same compound, the Hypoalbuminemia ([8]; human) was 2, the Hypokalemia ([8]; human) was 1 and the Hypomagenesemia ([8]; human) was 2. The Hypophosphatemia ([8]; human) was 2, the Hypotension ([8]; human) was 1 and the “Increased Hemoglobin” value ([8]; human) was 1. For the same compound, the Leukopenia ([8]; human) was 2, the Nausea ([8]; human) was 1 and the Vomiting ([8]; human) was 2. For the same compound, the “grade 4 toxicities” value ([8]; human) was “no grade 4 toxicities”, the “Non-dose-limiting grade 3 toxicities” value [8] was “lymphopenia, neutropenia, and anemia” and the “dose-limiting diarrhea and GI toxicity” value [8] was “not observed”. The “dose achieving target inhibition” value (NOTCH) was 3,200 mg, the “patients with PR” value (advanced breast cancer) was 9 and the “patients with SD” value (advanced breast cancer) was 11. The “dose-limiting toxicity preventing dose escalation beyond 260 mg/m^2” value [9] was “dose-limiting elevations of AST and ALT” and the well-tolerated dose [9] was 260 mg/m^2.

For O=S1(=O)N[C@@]2(CN1CC(F)(F)F)[C@@H]1CC[C@H]2Cc2ccc(/C=C/CN3CCC(C(F)(F)F)CC3)cc2C1 [MRK003], the “combination effect with paclitaxel” value [10] is given as “synergy” and the “effect of combination on migratory and invasive potential of glioblastoma” value (glioblastoma cell lines) is given as “synergistic inhibition”.
